Measurements from ChEMBL document CHEMBL3868626, “Discovery of novel multi-target indole-based derivatives as potent and selective inhibitors of chikungunya virus replication” (Bioorg Med Chem, 2017).
The source made the active and inactive calls. The rule behind the calls is not given here.

Tests used:
[1] = Selectivity index, ratio of CC50 for African green monkey Vero cells to EC50 for Chikungunya virus 899 infected in African green monkey Vero cells; format: toxicity, cell-based; details: read-out: Ratio CC50/EC50
How it was run: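 Ratio of CC50 in uninfected Vero cells (MTS/PMS) to EC50 for inhibition of CHIKV 899-induced CPE in Vero cells, both from logarithmic interpolation.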

[2] = test system: Chikungunya virus; experiment: Antiviral activity against Chikungunya virus 899 infected in African green monkey Vero cells assessed as inhibition of virus-induced cytopathogenic effect measured 5 days post infection by MTS/PMS based microscopic analysis; format: functional, cell-based; details: Chikungunya virus, 899, Vero, 120 h
[3] = Cytotoxicity against African green monkey Vero cells assessed as reduction in metabolic activity by MTS/PMS based microscopic analysis; format: toxicity, cell-based; details: chlorocebus sabaeus
How it was run: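 Uninfected Vero cells exposed to compound dilution series; overall metabolic activity measured by MTS/PMS, with microscopic checks of cell/monolayer morphology. CC50 = concentration reducing metabolic activity by 50%, by logarithmic interpolation.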

[4] = test system: Chikungunya virus; experiment: Antiviral activity against Chikungunya virus 899 infected in African green monkey Vero A cells assessed as inhibition of viral replication by measuring reduction in intracellular viral RNA treated 2 hrs prior to infection measured after 24 hrs by qRT-PCR analysis; format: functional
[5] = test system: Chikungunya virus; experiment: Antiviral activity against Chikungunya virus 899 pseudoparticles infected in African green monkey BGM cells assessed as inhibition of pseudoparticles entry after 72 hrs by luciferase reporter gene assay; format: functional, cell-based; details: Chikungunya virus, 899, BGM
How it was run: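 BGM cells at 2.5 × 10^4/well adhered overnight; serial compound dilutions added, then cells infected with lentiviral pseudoparticles bearing CHIKV glycoproteins and firefly luciferase reporter. After 72 h cells lysed and intracellular luciferase activity measured as entry read-out. Mean ± SD, ≥3 independent experiments.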

[6] = test system: Chikungunya virus; experiment: Antiviral activity against Chikungunya virus 899 infected in African green monkey Vero A cells assessed as inhibition of viral replication at post entry step by measuring reduction in intracellular viral RNA treated 2 hrs post infection measured after 24 hrs by qRT-PCR analysis; format: functional
[7] = test system: Chikungunya virus; experiment: Antiviral activity against Chikungunya virus assessed as inhibition of virus replication by cell based assay; format: functional
[8] = Cytotoxicity against African green monkey BGM cells; format: toxicity, cell-based; details: chlorocebus aethiops
[9] = test system: Chikungunya virus; experiment: Antiviral activity against Chikungunya virus 899 infected in African green monkey Vero A cells assessed as reduction in infectious virus particle production incubated for 48 hrs by end-point titration assay; format: functional, cell-based; details: for EC50: Chikungunya virus, 899, Vero
[10] = test system: Chikungunya virus; experiment: Antiviral activity against Chikungunya virus 899 infected in African green monkey Vero A cells assessed as reduction in viral RNA level incubated for 48 hrs by qRT-PCR analysis; format: functional, cell-based; details: for EC50: Chikungunya virus, 899, Vero
[11] = test system: Semliki Forest virus; experiment: Antiviral activity against Semliki forest virus infected in African green monkey Vero A cells assessed as inhibition of virus-induced cytopathogenic effect measured 5 days post infection by MTS/PMS based microscopic analysis; format: functional, cell-based; details: 120 h
[12] = test system: Sindbis virus; experiment: Antiviral activity against Sindbis virus infected in African green monkey Vero A cells assessed as inhibition of virus-induced cytopathogenic effect measured 5 days post infection by MTS/PMS based microscopic analysis; format: functional, cell-based; details: 120 h
[13] = test system: Chikungunya virus; experiment: Antiviral activity against Chikungunya virus 899 infected in African green monkey Vero A cells assessed as inhibition of viral replication at post entry step by measuring reduction in intracellular viral RNA treated up to 6 hrs post infection measured after 24 hrs by qRT-PCR analysis; format: functional, cell-based

Row | Compound | selectivity ratio [1] | EC50 [2] [µM] | CC50 [3] [µM] | other results
1 | Cn1c(CSc2ccccc2C(F)(F)F)c(C(=O)OC(C)(C)C)c2cc(O)c(Br)cc21 | 2.7 | 9.6 | 26 | 
2 | CN(C)Cc1c(O)c(Br)cc2c1c(C(=O)OC(C)(C)C)c(C[S+]([O-])c1ccccc1C(F)(F)F)n2C (centres undefined) | 4.6 | 12 | 56 | 
3 | Cn1c(CSc2ccccc2C(F)(F)F)c(C(=O)OC(C)(C)C)c2cc(O)ccc21 | 4.1 | 3.4 | 19 | 
4 | Cn1c(CSc2ccc(Cl)cc2)c(C(=O)OC(C)(C)C)c2cc(O)ccc21 | 3.2 | 4.8 | 15 | 
5 | Cn1c(CSc2ccc(C(F)(F)F)cc2)c(C(=O)OC(C)(C)C)c2cc(O)ccc21 | 3.1 | 3.6 | 11 | 
6 | Cn1c(C[S+]([O-])c2ccc(C(F)(F)F)cc2)c(C(=O)OC(C)(C)C)c2cc(O)ccc21 (centres undefined) | 1.9 | 13 | 24 | 
7 | Cn1c(CSc2c(Cl)cccc2Cl)c(C(=O)OC(C)(C)C)c2cc(O)c(Br)cc21 | 2.3 | 5.7 | 13 | 
8 | Cn1c(C[S+]([O-])c2ccccc2C(F)(F)F)c(C(=O)OC(C)(C)C)c2cc(O)c(Br)cc21 (centres undefined) | 2.7 | 9.6 | 26 | 
9 | CCOC(=O)c1c(CSc2ccccc2)n(C)c2cc(Br)c(O)c(CN(C)C)c12 [UMIFENOVIR] | 4.6 | 35 | 161 | inhibition (INH) [4]: >50%; EC50 [5]: 4.4 µM; inhibition (INH) [6]: >50%; EC50 [7]: < 10 µg/mL; CC50 [8]: > 60 µM
10 | Cn1c(C[S+]([O-])c2c(Cl)cccc2Cl)c(C(=O)OC(C)(C)C)c2cc(O)ccc21 (centres undefined) | 7.6 | 20 | 151 | 
11 | Cn1c(C[S+]([O-])c2ccccc2C(F)(F)F)c(C(=O)OC(C)(C)C)c2cc(CO)ccc21 (centres undefined) | > 14.6 | 32 | > 468 | EC50 [5]: 36 µM; EC50 [9]: 10 µM; EC50 [10]: 9 µM; CC50 [8]: > 60 µM; EC50 [11]: 128 µM; EC50 [12]: 96 µM
12 | Cn1c(C[S+]([O-])c2ccc(F)cc2)c(C(=O)OC(C)(C)C)c2cc(O)ccc21 (centres undefined) | > 5.7 | 17 | > 100 | 
13 | CN(C)Cc1c(O)ccc2c1c(C(=O)OC(C)(C)C)c(C[S+]([O-])c1ccccc1C(F)(F)F)n2C (centres undefined) | 3 | 22 | 66 | 
14 | Cn1c(CSc2ccc(F)cc2)c(C(=O)OC(C)(C)C)c2cc(O)ccc21 | 3.2 | 4.5 | 11 | 
15 | Cn1c(C[S+]([O-])c2ccccc2C(F)(F)F)c(C(=O)OC(C)(C)C)c2cc(O)ccc21 (centres undefined) | 22 | 6.5 | 156 | inhibition [13]: Active; EC50 [5]: 27 µM; Activity [9]: Dose-dependent effect; EC50 [9]: 1 µM; Activity [10]: Dose-dependent effect; EC50 [10]: 1 µM; CC50 [8]: 50 µM; EC50 [11]: 33 µM; EC50 [12]: 20 µM
16 | Cn1c(CSc2c(Cl)cccc2Cl)c(C(=O)OC(C)(C)C)c2cc(O)ccc21 | 2.7 | 2.9 | 7.8 | 
17 | CN(C)Cc1c(O)c(Br)cc2c1c(C(=O)OC(C)(C)C)c(CSc1c(Cl)cccc1Cl)n2C |  | ≥ 17 | 17 | 
18 | Cn1c(C[S+]([O-])c2c(Cl)cccc2Cl)c(C(=O)OC(C)(C)C)c2cc(CO)ccc21 (centres undefined) | 13.2 | 30 | 397 | 
19 | Cn1c(C[S+]([O-])c2ccc(Cl)cc2)c(C(=O)OC(C)(C)C)c2cc(O)ccc21 (centres undefined) | 11 | 8.2 | 93 | 
20 | CN(C)Cc1c(O)ccc2c1c(C(=O)OC(C)(C)C)c(C[S+]([O-])c1c(Cl)cccc1Cl)n2C (centres undefined) | 2.2 | 4.1 | 9.2 | 
